“Also recorded” adds a separate entry of the source. Read-outs that look alike come from different tables or passages of the source. Where a SMILES comes first, the peptide text is derived from it. Bridges are numbered along the chain shown (N, C = ends). [ ]: non-standard residue; d: D form. Tyr(SO2F) = N[C@@H](Cc1ccc(OS(=O)(=O)F)cc1)C(=O)O; S5 = C=CCCC[C@](C)(N)C(=O)O
Experiments:
[1] = biological target: hMcl-1(172–323) Lys234Ala (Homo sapiens, UniProt Q07820, K234A); experiment: SDS gel electrophoresis, Lys234Ala mutant; type: binding; conditions: 100 μM compound, 7 h
Outline: (§1)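 Wild-type, His224Ala, His252Ala or Lys234Ala hMcl-1(172–323) (10 μM) was incubated with or without 100 μM test agent in 50 mM phosphate pH 7.5, 150 mM NaCl, 1% DMSO. Samples ran on 12% Bis-Tris SDS-PAGE with MOPS running buffer and protein stain. Mutants were sampled at 7 h. Wild type was also sampled over a time course, and complex formation was estimated qualitatively from the gel.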

[2] = biological target: T1, 6×His-tagged hMcl-1(172–323) (Homo sapiens, UniProt Q07820); experiment: DELFIA displacement assay; type: binding
Outline: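 6×His-tagged hMcl-1(172–323) (16 nM) in a heterogeneous DELFIA format. The test agent displaces a biotinylated BIM BH3 reference peptide. Test agent was preincubated with protein for a fixed time (2 h for the peptide series) before dose–response measurement. IC50 was taken from the dose–response curves, and the ratio line is the ratio of these IC50 values.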

hMcl-1(172–323) [3] = biological target: T2, hMcl-1(172–323) (Homo sapiens, UniProt Q07820); experiment: LC-MS analysis of covalent complex; type: binding; conditions: 10 μM protein, 100 μM compound, 7 h, room temperature
[4] = biological target: hMcl-1(172–323) His252Ala (Homo sapiens, UniProt Q07820, H252A); experiment: SDS gel electrophoresis, His252Ala mutant; type: binding; conditions: 100 μM compound, 7 h
Outline: as §1

[5] = biological target: His224Ala hMcl-1(172–323) (Homo sapiens, UniProt Q07820, H224A); experiment: LC-MS analysis of covalent complex, His224Ala mutant; type: binding; conditions: 10 μM protein, 100 μM compound, 7 h
[6] = biological target: hMcl-1(172–323) His224Ala (Homo sapiens, UniProt Q07820, H224A); experiment: SDS gel electrophoresis, His224Ala mutant; type: binding; conditions: 100 μM compound, 7 h
Outline: as §1

hMcl-1(172–323) [7] = biological target: T2, hMcl-1(172–323); experiment: SDS gel electrophoresis, covalent adduct formation; type: binding; conditions: 10 μM protein, 100 μM compound
Outline: as §1

hMcl-1 = hMcl-1 (Homo sapiens, UniProt Q07820); experiment: Kinetic measurements with the DELFIA assay; type: binding
Outline: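 In the DELFIA format, wells with 16 nM Mcl-1 and 1:2000 Eu–N1 anti-6×His antibody were incubated 2 h, then with test compound for 0, 2, 5, 10, 20 and 40 min. Wells were washed three times and given enhancement solution for 10 min, then Eu fluorescence was read (excitation 340, emission 615). kobs came from the slope of % inhibition versus time, plotted against concentration and fitted hyperbolically to give KI and kinact.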

6×His-hBfl-1(1–149) = experiment: DELFIA displacement assay against hBfl-1; type: binding, human; conditions: same experimental conditions as the hMcl-1 DELFIA assay
[8] = Plasma stability by 1D 1H NMR; type: in vitro ADME; conditions: human plasma in PBS
[9] = Chemical stability in aqueous buffer by 1D 1H and 19F NMR; type: physicochemical; conditions: 100 μM in 50 mM phosphate pH 7.5, 150 mM NaCl; up to 48 h
Outline: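 Test compound at 100 μM in 50 mM phosphate pH 7.5, 150 mM NaCl. 1D 1H spectra were collected at set time points, and 19F 1D spectra were recorded in the same buffer at various time points on a 600 MHz instrument. Stability was judged from changes in the spectra over time.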

[10] = biological target: T1, 6×His-tagged hMcl-1(172–323); conditions: against hMcl-1; previously identified minimal binding peptide; cited from earlier work

T1 sequence (Q07820 172-323): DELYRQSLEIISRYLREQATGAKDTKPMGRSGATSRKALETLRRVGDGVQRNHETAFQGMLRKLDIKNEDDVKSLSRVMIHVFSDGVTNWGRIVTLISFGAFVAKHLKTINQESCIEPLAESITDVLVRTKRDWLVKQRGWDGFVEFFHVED
T2 sequence (Q07820 172-323): as above
Chain of His224Ala hMcl-1(172–323) (Q07820 172-323 H224A): as the sequence (Q07820 172-323) above, with H53A counted along it
Chain of hMcl-1(172–323) His224Ala (Q07820 172-323 H224A): as the sequence (Q07820 172-323) above, with H53A counted along it
Chain of hMcl-1(172–323) His252Ala (Q07820 172-323 H252A): as the sequence (Q07820 172-323) above, with H81A counted along it
Chain of hMcl-1 (Q07820 172-323): as the sequence (Q07820 172-323) above
Chain of hMcl-1(172–323) Lys234Ala (Q07820 172-323 K234A): as the sequence (Q07820 172-323) above, with K63A counted along it

Molecule | band shift (stable adduct) [1] | IC50 [2] | covalent adduct by mass spectrometry (hMcl-1(172–323) [3]) | band shift (stable adduct) [4] | covalent adduct by mass spectrometry [5] | band shift (stable adduct) [6] | band shift (stable adduct) (hMcl-1(172–323) [7]; 7 h incubation) | kinact/KI (hMcl-1) | times less active against hBfl-1(1–149) than hMcl-1 (6×His-hBfl-1(1–149)) | plasma stability ([8]; 8 h) | remaining after incubation in plasma ([8]; 24 h) | chemical stability in aqueous buffer [9] | time to approximately 50% complex formation (hMcl-1(172–323) [7]; qualitative from gel) | time to complete (or nearly complete) adduct formation (hMcl-1(172–323) [7]; qualitative from gel) | IC50 [10]
CC[C@H](C)[C@H](NC(C)=O)C(=O)N[C@@H](C)C(=O)N[C@@H](CCC(=O)O)C(=O)N[C@@H](CCC(N)=O)C(=O)N[C@@H](CC(C)C)C(=O)N[C@@H](CCCNC(=N)N)C(=O)N[C@@H](CCCNC(=N)N)C(=O)N[C@H](C(=O)NCC(=O)N[C@@H](CC(=O)O)C(=O)N[C@@H](CCCNC(=N)N)C(=O)N[C@@H](Cc1ccc(OS(=O)(=O)F)cc1)C(N)=O)[C@@H](C)CC [compound 6] (Ac-IAEQLRRIGDR[Tyr(SO2F)]-NH2) | band shifts | 8.1 nM | forms a stable 1:1 complex | band shifts | no MW increase was observed | not with the His224Ala mutant | band shift | – | – | – | – | – | – | – | –
CC[C@H](C)[C@H](NC(C)=O)C(=O)N[C@@H](C)C(=O)N[C@@]1(C)CCC/C=C\CCC[C@@](C)(C(=O)N[C@H](C(=O)NCC(=O)N[C@@H](CC(=O)O)C(=O)N[C@@H](CCCNC(=N)N)C(=O)N[C@@H](Cc2ccc(OS(=O)(=O)F)cc2)C(N)=O)[C@@H](C)CC)NC(=O)[C@H](CCCNC(=N)N)NC(=O)[C@H](CC(C)C)NC(=O)[C@H](CCC(N)=O)NC1=O [compound 9] (Ac-IA[S5]QLR[S5]IGDR[Tyr(SO2F)]-NH2; staple (Z) 3-7) | – | 5.8 ± 0.9 nM | corresponding to the anticipated mass of the covalent adduct | – | could not form a covalent adduct | – | – | 67000 ± 3e+07 M⁻¹ s⁻¹ | ~160 times | remains mostly intact | ~40% | No significant spectral changes were observed; also recorded: did not observe any degradation | ~1 h | ≤ 4 h | –
IAEQLRRIGDRF | – | – | – | – | – | – | – | – | – | – | – | – | – | – | 250 nM

Source: paper PMC11613628 (Journal of Medicinal Chemistry, 2024)
